# Values joined by “and” are separate entries in the source; they are usually repeats but may differ in a detail not shown here. Equal values may be shown once.
# Tested on: HEK-293T
# Assay: Multiplex assay against HEK293T
# Type: toxicity, cell-based
# Conditions: human
# How it was run: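 Phenotypes for tubulin, mitochondrial mass and membrane permeability are expressed as per cents of healthy-nucleus cells. Cells were stained live at seeding with Hoechst33342, BioTracker Green Microtubule Cytoskeleton Dye, MitoTracker Red and Annexin V Alexa Fluor 680, then imaged after compound addition on a CQ1 microscope at 37°C and 5% CO2. Machine-learning gating in CellPathfinder separated Hoechst high-intensity objects from normal cells, divided normal cells by nuclear state (healthy, pyknosed, fragmented) and divided pyknosed cells into mitotic or apoptotic.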
# [1] = 12 h, 1 µM, compound concentration 1 uM
# [2] = 12 h, 10 µM, compound concentration 10 uM
# [3] = 24 h, 1 µM, compound concentration 1 uM
# [4] = 24 h, 10 µM, compound concentration 10 uM
# [5] = 48 h, 1 µM, compound concentration 1 uM
# [6] = 48 h, 10 µM, compound concentration 10 uM
structure (smiles),measurement,setting,value
COc1c(Nc2ccc(S(C)(=O)=O)nc2C)ncnc1OC1CCN(C(=O)OC(C)C)CC1 [ADP-597],Population Apoptotic (%),[1],29% and 38%
same,Population Fragmented Nuclei (%),[1],5% and 4%
same,Population Healthy Nuclei (%),[1],78% and 80%
same,Population Hoechst High Intensity Objects (%),[1],6% and 3%
same,Population Membrane Permeable-Phenotype (%),[1],0%
same,Population Mitochondria Different-Phenotype (%),[1],47% and 62%
same,Population Mitotic Cells (%),[1],70% and 62%
same,Population Normal (%),[1],93% and 96%
same,Population Pyknosed Nuclei (%),[1],16% and 14%
same,Population Tubulin-Different-Phenotype (%),[1],36% and 25%
same,Total Cell Count,[1],430 and 347
same,Population Apoptotic (%),[2],47%
same,Population Fragmented Nuclei (%),[2],7%
same,Population Healthy Nuclei (%),[2],75% and 72%
same,Population Membrane Permeable-Phenotype (%),[2],0%
same,Population Mitochondria Different-Phenotype (%),[2],70% and 71%
same,Population Mitotic Cells (%),[2],52%
same,Population Normal (%),[2],91% and 74%
same,Population Pyknosed Nuclei (%),[2],17% and 20%
same,Population Tubulin-Different-Phenotype (%),[2],44% and 36%
same,Total Cell Count,[2],302 and 238
same,Population Apoptotic (%),[3],23% and 30%
same,Population Fragmented Nuclei (%),[3],7% and 6%
same,Population Healthy Nuclei (%),[3],81% and 84%
same,Population Hoechst High Intensity Objects (%),[3],2% and 3%
same,Population Membrane Permeable-Phenotype (%),[3],0% and 1%
same,Population Mitochondria Different-Phenotype (%),[3],20% and 34%
same,Population Mitotic Cells (%),[3],76% and 69%
same,Population Normal (%),[3],97% and 96%
same,Population Pyknosed Nuclei (%),[3],11% and 9%
same,Population Tubulin-Different-Phenotype (%),[3],16% and 15%
same,Total Cell Count,[3],587 and 447
same,Population Apoptotic (%),[4],44% and 63%
same,Population Fragmented Nuclei (%),[4],9% and 11%
same,Population Healthy Nuclei (%),[4],74% and 71%
same,Population Hoechst High Intensity Objects (%),[4],7% and 21%
same,Population Membrane Permeable-Phenotype (%),[4],0%
same,Population Mitochondria Different-Phenotype (%),[4],58% and 54%
same,Population Mitotic Cells (%),[4],55% and 36%
same,Population Normal (%),[4],92% and 78%
same,Population Pyknosed Nuclei (%),[4],15% and 17%
same,Population Tubulin-Different-Phenotype (%),[4],38% and 25%
same,Total Cell Count,[4],355 and 300
same,Population Apoptotic (%),[5],25% and 36%
same,Population Fragmented Nuclei (%),[5],13%
same,Population Healthy Nuclei (%),[5],78% and 77%
same,Population Hoechst High Intensity Objects (%),[5],2% and 5%
same,Population Membrane Permeable-Phenotype (%),[5],0% and 1%
same,Population Mitochondria Different-Phenotype (%),[5],18% and 23%
same,Population Mitotic Cells (%),[5],75% and 63%
same,Population Normal (%),[5],97% and 94%
same,Population Pyknosed Nuclei (%),[5],8% and 9%
same,Population Tubulin-Different-Phenotype (%),[5],13% and 14%
same,Total Cell Count,[5],924 and 590
same,Population Apoptotic (%),[6],35% and 43%
same,Population Fragmented Nuclei (%),[6],15% and 13%
same,Population Healthy Nuclei (%),[6],73%
same,Population Hoechst High Intensity Objects (%),[6],4% and 10%
same,Population Membrane Permeable-Phenotype (%),[6],0%
same,Population Mitochondria Different-Phenotype (%),[6],38% and 32%
same,Population Mitotic Cells (%),[6],64% and 56%
same,Population Normal (%),[6],95% and 89%
same,Population Pyknosed Nuclei (%),[6],11% and 12%
same,Population Tubulin-Different-Phenotype (%),[6],23% and 18%
same,Total Cell Count,[6],494 and 392
COc1cc(Nc2ncc3c(n2)-c2ccc(Cl)cc2C(c2c(F)cccc2OC)=NC3)ccc1C(=O)O [ALISERTIB],Population Apoptotic (%),[1],38% and 61%
same,Population Fragmented Nuclei (%),[1],3% and 7%
same,Population Healthy Nuclei (%),[1],88% and 85%
same,Population Hoechst High Intensity Objects (%),[1],5% and 7%
same,Population Membrane Permeable-Phenotype (%),[1],0%
same,Population Mitochondria Different-Phenotype (%),[1],44% and 69%
same,Population Mitotic Cells (%),[1],61% and 38%
same,Population Normal (%),[1],94% and 93%
same,Population Pyknosed Nuclei (%),[1],7%
same,Population Tubulin-Different-Phenotype (%),[1],46% and 49%
same,Population Apoptotic (%),[2],61% and 88%
same,Population Fragmented Nuclei (%),[2],8% and 9%
same,Population Healthy Nuclei (%),[2],74% and 72%
same,Population Hoechst High Intensity Objects (%),[2],9% and 15%
same,Population Membrane Permeable-Phenotype (%),[2],0%
same,Population Mitochondria Different-Phenotype (%),[2],80% and 82%
same,Population Normal (%),[2],90% and 84%
same,Population Pyknosed Nuclei (%),[2],16% and 17%
same,Population Tubulin-Different-Phenotype (%),[2],68% and 54%
same,Population Apoptotic (%),[3],50% and 47%
same,Population Fragmented Nuclei (%),[3],10% and 9%
same,Population Healthy Nuclei (%),[3],82% and 81%
same,Population Hoechst High Intensity Objects (%),[3],3% and 9%
same,Population Membrane Permeable-Phenotype (%),[3],0%
same,Population Mitochondria Different-Phenotype (%),[3],25% and 47%
same,Population Mitotic Cells (%),[3],50% and 52%
same,Population Normal (%),[3],96% and 90%
same,Population Pyknosed Nuclei (%),[3],7% and 9%
same,Population Tubulin-Different-Phenotype (%),[3],31% and 30%
same,Population Apoptotic (%),[4],54% and 56%
same,Population Fragmented Nuclei (%),[4],8% and 12%
same,Population Healthy Nuclei (%),[4],74% and 55%
same,Population Membrane Permeable-Phenotype (%),[4],0% and 1%
same,Population Mitochondria Different-Phenotype (%),[4],75% and 86%
same,Population Mitotic Cells (%),[4],45% and 43%
same,Population Normal (%),[4],93% and 65%
same,Population Pyknosed Nuclei (%),[4],16% and 31%
same,Population Tubulin-Different-Phenotype (%),[4],64% and 50%
same,Population Apoptotic (%),[5],31% and 57%
same,Population Fragmented Nuclei (%),[5],14% and 16%
same,Population Healthy Nuclei (%),[5],79% and 77%
same,Population Membrane Permeable-Phenotype (%),[5],0%
same,Population Mitochondria Different-Phenotype (%),[5],14% and 27%
same,Population Mitotic Cells (%),[5],68% and 42%
same,Population Normal (%),[5],96% and 84%
same,Population Pyknosed Nuclei (%),[5],5%
same,Population Tubulin-Different-Phenotype (%),[5],17% and 24%
same,Population Apoptotic (%),[6],48% and 82%
same,Population Fragmented Nuclei (%),[6],13% and 19%
same,Population Healthy Nuclei (%),[6],78% and 61%
same,Population Membrane Permeable-Phenotype (%),[6],0% and 4%
same,Population Mitochondria Different-Phenotype (%),[6],57% and 73%
same,Population Normal (%),[6],94% and 67%
same,Population Pyknosed Nuclei (%),[6],7% and 19%
same,Population Tubulin-Different-Phenotype (%),[6],42% and 38%

# From ChEMBL document CHEMBL5724801, “EUbOPEN Chemogenomics Library - Multiplex” (2024)
